The results in this text go back to BindingDB's records for doi:10.1021/jm960153q (Rhône-Poulenc Rorer, 1996).

Assay [1] in a line: Concentration at which one-half of the maximum Low density lipoprotein receptor is upregulated in HepG2 cells.
For assay [2], the target named is Low-density lipoprotein receptor (Homo sapiens, UniProt P01130). As to the kind of experiment: Concentration at which one-half the maximum Low density lipoprotein receptor up-regulation is observed in HepG2 cells. The method in brief: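 HepG2 cells in 96-well plates at 10 000 cells/well, grown 3 days to 80% confluence. Compounds added in DMEM with 1% BSA for 24 h at several concentrations. Formaldehyde-fixed cells probed with MAC-C7 (0.5 µg/mL, 60 min, 4 °C), then alkaline phosphatase-linked anti-mouse IgG, then fluorogenic substrate. EC50 is the concentration giving half-maximal upregulation, determined only when upregulation at 3 µM exceeded 40%. Five replicates.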
Chain of Low-density lipoprotein receptor (P01130 whole entry): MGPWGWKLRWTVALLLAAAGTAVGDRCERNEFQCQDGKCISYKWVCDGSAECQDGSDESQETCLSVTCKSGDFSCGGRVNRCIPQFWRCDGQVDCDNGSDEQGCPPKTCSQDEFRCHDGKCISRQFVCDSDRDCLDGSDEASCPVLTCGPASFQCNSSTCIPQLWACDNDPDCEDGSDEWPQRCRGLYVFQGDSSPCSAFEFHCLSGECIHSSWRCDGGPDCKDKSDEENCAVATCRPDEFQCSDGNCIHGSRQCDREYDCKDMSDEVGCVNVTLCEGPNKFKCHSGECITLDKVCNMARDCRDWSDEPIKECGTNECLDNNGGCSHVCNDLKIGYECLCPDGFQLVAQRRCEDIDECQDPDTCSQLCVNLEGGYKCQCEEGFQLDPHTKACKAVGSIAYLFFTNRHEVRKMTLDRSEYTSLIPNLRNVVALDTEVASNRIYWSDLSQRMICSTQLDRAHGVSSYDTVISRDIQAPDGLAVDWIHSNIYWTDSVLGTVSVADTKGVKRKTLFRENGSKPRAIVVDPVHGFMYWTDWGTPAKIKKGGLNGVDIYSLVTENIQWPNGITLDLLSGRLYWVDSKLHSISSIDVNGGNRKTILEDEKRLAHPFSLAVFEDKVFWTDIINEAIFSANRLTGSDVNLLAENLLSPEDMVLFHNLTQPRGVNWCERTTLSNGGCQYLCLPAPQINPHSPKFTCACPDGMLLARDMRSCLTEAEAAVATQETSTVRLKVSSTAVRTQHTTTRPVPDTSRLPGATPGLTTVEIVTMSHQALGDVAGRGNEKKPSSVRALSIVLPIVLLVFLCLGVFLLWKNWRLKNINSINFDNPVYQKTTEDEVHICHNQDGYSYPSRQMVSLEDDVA

As a reminder, the EC50 is the midpoint of the concentration-response curve. Compound `Cc1ccc(NC(=O)CCC2CCCCC2)cc1-c1nc2ccc(O)cc2[nH]1` [3-Cyclohexyl-N-[3-(5-hydroxy-1H-benzoimidazol-2-yl)-4-methyl-phenyl]-propionamide] came in with an EC50 in assay [1] of 700 nM.

In assay [1], `Cc1ccc2nc(-c3cc(NC(=O)CCC4CCCCC4)ccc3C)[nH]c2c1` [3-Cyclohexyl-N-[4-methyl-3-(5-methyl-1H-benzoimidazol-2-yl)-phenyl]-propionamide] came in with an EC50 of 1300 nM.

The compound `Cc1ccc(NC(=O)CCC2CCCCC2)cc1NC(=O)c1ccc(N)cc1` [4-Amino-N-[5-(3-cyclohexyl-propionylamino)-2-methyl-phenyl]-benzamide] had an EC50 in assay [1] of 3800 nM.

`Cc1ccc(NC(=O)CCC2CCCCC2)cc1C(=O)Nc1ccc(O)cc1` [5-(3-Cyclohexyl-propionylamino)-N-(4-hydroxy-phenyl)-2-methyl-benzamide] gave an EC50 in assay [1] of 7000 nM.

`CC(=O)Oc1ccc(C(=O)Nc2cc(NC(=O)CCC3CCCCC3)ccc2C)cc1` [Acetic acid 4-[5-(3-cyclohexyl-propionylamino)-2-methyl-phenylcarbamoyl]-phenyl ester] came in with an EC50 in assay [1] of 2500 nM.

With `Cc1ccc(C(=O)NCCC2CCCCC2)cc1NC(=O)c1ccc(O)cc1` [N-(2-Cyclohexyl-ethyl)-3-(4-hydroxy-benzoylamino)-4-methyl-benzamide], the midpoint of the response in assay [1], the EC50, lay at 2000 nM. The EC50 values of the last two compounds are within 1.5-fold of each other.

In the case of `Cc1ccc(NC(=O)CCC2CCCCC2)cc1-c1nc2ccccc2[nH]1` [N-[3-(1H-Benzoimidazol-2-yl)-4-methyl-phenyl]-3-cyclohexyl-propionamide], in assay [1], the response was half-maximal at 1300 nM (EC50).

Take `Cc1ccc(NC(=O)CCC2CCCCC2)cc1/C=C(\C#N)c1ccc2c(c1)OCO2` [N-[3-((Z)-2-Benzo[1,3]dioxol-5-yl-2-cyano-vinyl)-4-methyl-phenyl]-3-cyclohexyl-propionamide]: in assay [1], the EC50 came to 700 nM.

As to `Cc1ccc(NC(=O)CCC2CCCCC2)cc1/C=C(\C#N)c1cccnc1` [N-[3-((Z)-2-Cyano-2-pyridin-3-yl-vinyl)-4-methyl-phenyl]-3-cyclohexyl-propionamide], the EC50 in assay [1] stood at 1000 nM.

Consider `Cc1ccc(NC(=O)CCC2CCCCC2)cc1NC(=O)c1cccc(O)c1` [N-[5-(3-Cyclohexyl-propionylamino)-2-methyl-phenyl]-3-hydroxy-benzamide], for which, in assay [1], the EC50 came out at 2000 nM.

Take `Cc1ccc(NC(=O)CCC2CCCCC2)cc1NC(=O)c1ccc(O)cc1` [N-[5-(3-Cyclohexyl-propionylamino)-2-methyl-phenyl]-4-hydroxy-benzamide]: the EC50 in assay [1] stood at 1700 nM.

The compound `Cc1ccc(NC(=O)CCC2CCCCC2)cc1NC(=O)c1ccc(CO)cc1` [N-[5-(3-Cyclohexyl-propionylamino)-2-methyl-phenyl]-4-hydroxymethyl-benzamide] returned an EC50 in assay [1] of 7600 nM.

Consider `Cc1ccc(NC(=O)CCC2CCCCC2)cc1NC(=O)c1ccccc1` [N-[5-(3-Cyclohexyl-propionylamino)-2-methyl-phenyl]-benzamide], for which it took 2000 nM to reach a half-maximal effect in assay [1] (EC50).

In assay [1], `Cc1ccc(NC(=O)CCC2CCCCC2)cc1NC(=O)c1cccnc1` [N-[5-(3-Cyclohexyl-propionylamino)-2-methyl-phenyl]-nicotinamide] showed an EC50 of 1200 nM.

For the compound `Cc1ccc(C(=O)CCCC2CCCCC2)cc1NC(=O)c1cccnc1` [N-[5-(4-Cyclohexyl-butyryl)-2-methyl-phenyl]-nicotinamide], the EC50 in assay [2] was determined as 2000 nM.

As for `Cc1ccc(NC(=O)CCCC2CCCCC2)cc1NC(=O)c1ccc(O)cc1` [N-[5-(4-Cyclohexyl-butyrylamino)-2-methyl-phenyl]-4-hydroxy-benzamide], the response in assay [1] was half-maximal at 4000 nM (EC50).
